The values that follow come from ChEMBL document CHEMBL1136217, “Mapping the kinase domain of Janus Kinase 3” (Bioorg Med Chem Lett, 2003).

SMILES strings stand for the structures. Active and inactive are the calls of the source. No cut-off for these calls is given here.

Data set [1] concerns the target T1, Tyrosine-protein kinase JAK3 (Homo sapiens, UniProt P52333).
T1 sequence (P52333 whole entry): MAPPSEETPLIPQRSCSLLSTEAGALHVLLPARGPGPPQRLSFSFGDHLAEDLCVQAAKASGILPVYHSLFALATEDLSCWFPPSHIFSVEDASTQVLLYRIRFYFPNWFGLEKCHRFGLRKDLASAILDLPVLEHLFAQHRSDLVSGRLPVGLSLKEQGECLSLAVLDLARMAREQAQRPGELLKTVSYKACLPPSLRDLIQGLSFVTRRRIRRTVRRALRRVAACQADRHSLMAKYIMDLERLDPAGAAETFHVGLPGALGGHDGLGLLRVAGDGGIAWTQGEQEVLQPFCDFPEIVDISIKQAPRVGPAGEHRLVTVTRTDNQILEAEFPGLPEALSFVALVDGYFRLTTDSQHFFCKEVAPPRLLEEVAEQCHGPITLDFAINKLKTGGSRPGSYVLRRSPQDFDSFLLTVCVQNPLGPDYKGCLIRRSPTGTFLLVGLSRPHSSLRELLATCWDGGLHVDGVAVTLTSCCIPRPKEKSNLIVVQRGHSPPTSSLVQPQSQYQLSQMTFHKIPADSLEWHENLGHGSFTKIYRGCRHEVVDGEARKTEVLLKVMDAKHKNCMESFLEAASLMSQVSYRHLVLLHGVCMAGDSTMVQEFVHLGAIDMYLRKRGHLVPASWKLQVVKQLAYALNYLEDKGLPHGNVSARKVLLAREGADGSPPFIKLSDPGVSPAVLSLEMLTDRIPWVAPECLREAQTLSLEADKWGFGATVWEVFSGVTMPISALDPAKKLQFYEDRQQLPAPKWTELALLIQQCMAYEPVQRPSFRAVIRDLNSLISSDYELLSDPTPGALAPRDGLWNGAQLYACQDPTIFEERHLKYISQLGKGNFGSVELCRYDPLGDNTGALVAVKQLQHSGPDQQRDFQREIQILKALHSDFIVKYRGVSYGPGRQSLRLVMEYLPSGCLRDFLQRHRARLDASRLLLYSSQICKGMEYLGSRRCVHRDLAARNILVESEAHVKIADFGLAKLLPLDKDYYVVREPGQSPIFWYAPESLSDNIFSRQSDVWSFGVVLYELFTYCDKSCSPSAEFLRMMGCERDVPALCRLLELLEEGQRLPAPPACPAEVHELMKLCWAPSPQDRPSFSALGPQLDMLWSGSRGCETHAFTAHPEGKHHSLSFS
Kind of data set: Inhibitory activity against Janus Kinase 3 protein tyrosine kinase.

The subject of data set [2] is T-cell. As to the kind of experiment: Inhibitory activity against IL-2 induced proliferation of human T-cells. It is filed as functional, cell-based.
The target of data set [3] is Tyrosine-protein kinase JAK3 (Mus musculus) (UniProt Q62137). As to conditions: at 3 µM.
Data set [4] deals with CTLL. As to the kind of experiment: Inhibitory activity against IL-2 induced proliferation of mouse CTLL cells. The format is functional, cell-based.
A short description of data set [5]: T max following ip administration at 1 mg/kg. It is filed as ADME, organism-based. Details: dose 1 mg/kg, route intraperitoneal. The conditions noted are these: in vivo.
Data set [6] is described as follows: Terminal T1/2 following ip administration at 1 mg/kg. It is filed as ADME, organism-based. Details: dose 1 mg/kg, route intraperitoneal. The conditions noted are these: in vivo.
The nature of data set [7]: Cp max following ip administration at 1 mg/kg. The format is ADME, organism-based. Details: dose 1 mg/kg, route intraperitoneal. The conditions noted are these: plasma, read-out: Cp max.
Data set [8] is described as follows: Area under curve (AUC) following ip administration at 1 mg/kg. The format is ADME, organism-based. On the set-up: dose 1 mg/kg, route intraperitoneal. As to conditions: in vivo.
Data set [9] relates to T-cell. Kind of data set: Inhibitory activity against IL-2 induced proliferation in human T-cells. The format is functional, cell-based.
Data set [10] deals with CTLL. Kind of data set: Inhibitory activity against IL-2 induced proliferation in mouse CTLL cells. The format is functional, cell-based. The method, boiled down: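 Murine CTLL cells were seeded at 2 × 10^4 per well without IL-2 for 6 h. At time zero, recombinant human IL-2 (10 U/mL) and inhibitor in DMSO (0.5% final) were added. [3H]-thymidine (1 µCi/well) was added at 18 h, and cells were harvested at 24 h. Proliferation was read as incorporated radioactivity by scintillation counting.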

Chain of Tyrosine-protein kinase JAK3 (Mus musculus) (Q62137 whole entry, looked up): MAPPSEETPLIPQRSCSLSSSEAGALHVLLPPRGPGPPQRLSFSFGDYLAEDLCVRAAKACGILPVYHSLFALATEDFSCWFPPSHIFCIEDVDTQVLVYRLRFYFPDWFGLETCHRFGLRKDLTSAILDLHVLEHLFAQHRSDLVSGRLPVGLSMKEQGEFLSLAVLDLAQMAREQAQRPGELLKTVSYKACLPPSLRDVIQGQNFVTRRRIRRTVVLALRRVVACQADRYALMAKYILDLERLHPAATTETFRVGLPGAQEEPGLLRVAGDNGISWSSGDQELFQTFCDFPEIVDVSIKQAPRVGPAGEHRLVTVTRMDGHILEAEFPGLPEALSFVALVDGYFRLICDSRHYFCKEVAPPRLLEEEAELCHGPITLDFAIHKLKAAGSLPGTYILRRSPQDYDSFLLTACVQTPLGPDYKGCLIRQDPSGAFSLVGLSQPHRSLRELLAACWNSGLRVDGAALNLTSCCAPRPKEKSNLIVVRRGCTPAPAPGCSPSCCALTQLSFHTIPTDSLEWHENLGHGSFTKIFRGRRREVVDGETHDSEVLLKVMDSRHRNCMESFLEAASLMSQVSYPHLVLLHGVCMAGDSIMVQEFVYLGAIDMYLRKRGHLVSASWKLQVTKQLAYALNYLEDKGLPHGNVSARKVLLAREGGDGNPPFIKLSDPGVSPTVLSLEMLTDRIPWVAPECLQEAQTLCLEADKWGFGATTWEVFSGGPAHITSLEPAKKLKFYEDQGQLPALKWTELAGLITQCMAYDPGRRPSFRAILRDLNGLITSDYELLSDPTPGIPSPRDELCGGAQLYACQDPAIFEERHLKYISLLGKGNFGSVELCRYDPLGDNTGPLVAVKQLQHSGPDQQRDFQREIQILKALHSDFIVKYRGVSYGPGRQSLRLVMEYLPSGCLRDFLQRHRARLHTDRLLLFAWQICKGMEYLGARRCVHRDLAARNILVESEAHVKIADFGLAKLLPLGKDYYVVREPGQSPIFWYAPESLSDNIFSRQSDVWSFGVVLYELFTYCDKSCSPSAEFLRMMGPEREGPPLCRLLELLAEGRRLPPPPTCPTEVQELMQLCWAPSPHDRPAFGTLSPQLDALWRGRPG

For the compound `O=C1Nc2ccc([N+](=O)[O-])cc2/C1=C/c1ccc[nH]1`, the IC50 in data set [1] came to 710 nM. This counts as sub-micromolar.
Regarding `O=C1Nc2ccc(-c3cccnc3)nc2/C1=C/c1ccc[nH]1`, the IC50 in the data set on T-cell [2] amounted to 700 nM; with CTLL [4] it was 920 nM; in data set [1], 235 nM. For the same compound, the inhibition entry in data set [3] was “Active”.
On to `CS(=O)(=O)c1ccc(/C=C2\C(=O)Nc3ccc(C(=O)c4cccs4)cc32)cc1`, for which the IC50 in data set [1] amounted to 7100 nM.
The same measure, in the same setting: the figure for `O=C1Nc2ccc(C(=O)c3cccs3)cc2/C1=C/c1ccc[nH]1` is 26 nM.
Still for that read-out and setting: the figure for `O=C1Nc2ccc(C(=O)O)cc2/C1=C/c1ccc[nH]1` is 213 nM.
Take `O=C1Nc2ccc(C(=O)c3cccs3)cc2/C1=C/c1ccccc1`: the midpoint of inhibition in [1], the IC50, lay at 2300 nM. Compared with the last compound, the IC50 is about 11-fold higher.
Same read-out and setting: as for `CN(C)c1ccc(/C=C2\C(=O)Nc3ccc(C(=O)c4cccs4)cc32)cc1`, the figure is 200 nM; as for `O=C1Nc2ccc(C(=O)c3cccnc3)cc2/C1=C/c1ccc[nH]1`, 168 nM.
Still for that read-out and setting: the figure for `CC(=O)Nc1ccc(/C=C2\C(=O)Nc3ccc(C(=O)c4cccs4)cc32)cc1` is 700 nM; for `CN(C)C(=O)c1ccc2c(c1)/C(=C/c1ccc[nH]1)C(=O)N2` it is 210 nM.
Take `O=C1Nc2cnc(-c3cccnc3)cc2/C1=C/c1ccc[nH]1`: the 50% inhibitory concentration (IC50) with T-cell [2] was 30 nM; in the data set with CTLL [4] it was 450 nM. In addition, the time to peak (Tmax) in data set [5] stood at 0.5 h. For the same compound, the half-life in [6] is 3.3 h. Moreover, the Cmax in data set [7] was found to be 700 ng/mL. The same compound yielded an AUC in data set [8] of 4580 ng·h/mL.
`O=C1Nc2ccc(C(=O)c3cccs3)cc2/C1=C/C(=O)c1ccc[nH]1` showed a 50% inhibitory concentration (IC50) in data set [1] of 260 nM.
In [1], `O=C1Nc2ccc(C(O)c3cccs3)cc2/C1=C/c1ccc[nH]1` (centres undefined) registered a half-inhibitory concentration (IC50) of 190 nM.
On to `O=C1Nc2ncc(-c3cccnc3)cc2/C1=C/c1ccc[nH]1`, for which the IC50 is 2000 nM with T-cell [9] and 2300 nM in the data set with CTLL [10].
`O=C1Nc2ccc(NC(=O)c3ccccc3)cc2/C1=C/c1ccc[nH]1` registered an IC50 in data set [1] of 870 nM.
In turn, `O=C1Nc2ccc(C(=O)c3cccs3)cc2/C1=C/c1ccc(F)cc1` registered an IC50 in [1] of 4900 nM.
For the compound `O=C1Nc2ccc(-c3cccnc3)cc2/C1=C/c1ccc[nH]1`, in [5], the Tmax came out at 0.5 h. The half-life in data set [6] was 3 h. Besides, the Cmax in [7] was found to be 600 ng/mL. In data set [8], this compound gave an area under the curve (AUC) of 7690 ng·h/mL.
